In ChEMBL document CHEMBL5303300, “EUbOPEN Chemogenomics Library - Multiplex” (2023):
Where “and” joins values, the source holds several entries; their conditions need not be identical. Equal values may be shown once.

What was measured:
HEK-293T = assay: Multiplex assay against HEK293T; type: toxicity, cell-based; conditions: human, number of replicates 2
Method in brief: (§1)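 Cells were classed with CellPathfinder machine-learning gating, first as Hoechst high-intensity objects or normal cells, then (normal cells) as healthy, pyknosed or fragmented nuclei, and finally (pyknosed cells) as mitotic or apoptotic. Staining of live cells at seeding used Hoechst33342, BioTracker Green Microtubule Cytoskeleton Dye, MitoTracker Red and Annexin V Alexa Fluor 680, with imaging on a CQ1 microscope at 37°C and 5% CO2 after compound addition. Tubulin, mitochondrial-mass and membrane-permeability phenotypes are per cents of healthy-nucleus cells.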

U2OS = assay: Multiplex assay against U2OS; type: toxicity, cell-based; conditions: human, number of replicates 2; method in brief: as §1
[1] = 24 h, 1 µM, compound concentration 1 uM
[2] = 24 h, 10 µM, compound concentration 10 uM
[3] = 48 h, 1 µM, compound concentration 1 uM
[4] = 48 h, 10 µM, compound concentration 10 uM
[5] = 12 h, 1 µM, compound concentration 1 uM
[6] = 12 h, 10 µM, compound concentration 10 uM

COc1cc(Nc2cnc(C#N)c(O[C@H](C)CN(C)C)n2)ncc1-c1cnn(C)c1
Population Hoechst High Intensity Objects (%) (HEK-293T; [1]): 8% and 7%
Population Membrane Permeable-Phenotype (%) (HEK-293T; [1]): 4%
Population Mitochondria Different-Phenotype (%) (HEK-293T; [1]): 11% and 14%
Population Mitotic Cells (%) (HEK-293T; [1]): 71% and 73%
Population Normal (%) (HEK-293T; [1]): 91% and 92%
Population Pyknosed Nuclei (%) (HEK-293T; [1]): 9% and 13%
Population Tubulin-Different-Phenotype (%) (HEK-293T; [1]): 46% and 41%
Total Cell Count (HEK-293T; [1]): 801 and 735
Population Apoptotic (%) (HEK-293T; [2]): 63% and 69%
Population Fragmented Nuclei (%) (HEK-293T; [2]): 2% and 3%
Population Healthy Nuclei (%) (HEK-293T; [2]): 76% and 78%
Population Hoechst High Intensity Objects (%) (HEK-293T; [2]): 9% and 10%
Population Membrane Permeable-Phenotype (%) (HEK-293T; [2]): 3% and 4%
Population Mitochondria Different-Phenotype (%) (HEK-293T; [2]): 47% and 42%
Population Mitotic Cells (%) (HEK-293T; [2]): 36% and 30%
Population Normal (%) (HEK-293T; [2]): 90% and 89%
Population Pyknosed Nuclei (%) (HEK-293T; [2]): 20% and 18%
Population Tubulin-Different-Phenotype (%) (HEK-293T; [2]): 85% and 82%
Total Cell Count (HEK-293T; [2]): 524 and 415
Population Apoptotic (%) (HEK-293T; [3]): 31% and 47%
Population Fragmented Nuclei (%) (HEK-293T; [3]): 9% and 7%
Population Healthy Nuclei (%) (HEK-293T; [3]): 79% and 80%
Population Hoechst High Intensity Objects (%) (HEK-293T; [3]): 9% and 8%
Population Membrane Permeable-Phenotype (%) (HEK-293T; [3]): 6% and 8%
Population Mitochondria Different-Phenotype (%) (HEK-293T; [3]): 8% and 11%
Population Mitotic Cells (%) (HEK-293T; [3]): 68% and 52%
Population Normal (%) (HEK-293T; [3]): 90% and 91%
Population Pyknosed Nuclei (%) (HEK-293T; [3]): 10% and 12%
Population Tubulin-Different-Phenotype (%) (HEK-293T; [3]): 39% and 46%
Total Cell Count (HEK-293T; [3]): 1105 and 1012
Population Apoptotic (%) (HEK-293T; [4]): 71% and 67%
Population Fragmented Nuclei (%) (HEK-293T; [4]): 3%
Population Healthy Nuclei (%) (HEK-293T; [4]): 44% and 52%
Population Hoechst High Intensity Objects (%) (HEK-293T; [4]): 12% and 11%
Population Membrane Permeable-Phenotype (%) (HEK-293T; [4]): 4%
Population Mitochondria Different-Phenotype (%) (HEK-293T; [4]): 69% and 77%
Population Mitotic Cells (%) (HEK-293T; [4]): 28% and 32%
Population Normal (%) (HEK-293T; [4]): 87% and 88%
Population Pyknosed Nuclei (%) (HEK-293T; [4]): 52% and 43%
Population Tubulin-Different-Phenotype (%) (HEK-293T; [4]): 81% and 89%
Total Cell Count (HEK-293T; [4]): 374 and 473
Population Apoptotic (%) (U2OS; [5]): 100% and 59%
Population Healthy Nuclei (%) (U2OS; [5]): 63% and 83%
Population Hoechst High Intensity Objects (%) (U2OS; [5]): 0%
Population Mitochondria Different-Phenotype (%) (U2OS; [5]): 8% and 2%
Population Normal (%) (U2OS; [5]): 100%
Population Pyknosed Nuclei (%) (U2OS; [5]): 10% and 11%
Population Tubulin-Different-Phenotype (%) (U2OS; [5]): 75% and 63%
Population Apoptotic (%) (U2OS; [6]): 88% and 56%
Population Healthy Nuclei (%) (U2OS; [6]): 39% and 74%
Population Hoechst High Intensity Objects (%) (U2OS; [6]): 0%
Population Mitochondria Different-Phenotype (%) (U2OS; [6]): 6% and 8%
Population Normal (%) (U2OS; [6]): 100%
Population Pyknosed Nuclei (%) (U2OS; [6]): 21% and 15%
Population Tubulin-Different-Phenotype (%) (U2OS; [6]): 25% and 32%
Population Apoptotic (%) (U2OS; [1]): 50% and 76%
Population Healthy Nuclei (%) (U2OS; [1]): 67% and 86%
Population Hoechst High Intensity Objects (%) (U2OS; [1]): 0%
Population Membrane Permeable-Phenotype (%) (U2OS; [1]): 0% and 2%
Population Mitochondria Different-Phenotype (%) (U2OS; [1]): 0%
Population Mitotic Cells (%) (U2OS; [1]): 50% and 24%
Population Normal (%) (U2OS; [1]): 100%
Population Pyknosed Nuclei (%) (U2OS; [1]): 10% and 8%
Population Tubulin-Different-Phenotype (%) (U2OS; [1]): 81% and 72%
Population Apoptotic (%) (U2OS; [2]): 87% and 64%
Population Fragmented Nuclei (%) (U2OS; [2]): 33% and 11%
Population Healthy Nuclei (%) (U2OS; [2]): 37% and 67%
Population Hoechst High Intensity Objects (%) (U2OS; [2]): 6% and 2%
Population Mitochondria Different-Phenotype (%) (U2OS; [2]): 20% and 9%
Population Mitotic Cells (%) (U2OS; [2]): 12% and 35%
Population Normal (%) (U2OS; [2]): 93% and 97%
Population Pyknosed Nuclei (%) (U2OS; [2]): 29% and 20%
Population Tubulin-Different-Phenotype (%) (U2OS; [2]): 60% and 44%
Population Apoptotic (%) (U2OS; [3]): 66% and 62%
Population Healthy Nuclei (%) (U2OS; [3]): 55% and 83%
Population Hoechst High Intensity Objects (%) (U2OS; [3]): 0%
Population Membrane Permeable-Phenotype (%) (U2OS; [3]): 2%
Population Mitochondria Different-Phenotype (%) (U2OS; [3]): 0%
Population Mitotic Cells (%) (U2OS; [3]): 33% and 37%
Population Normal (%) (U2OS; [3]): 100% and 99%
Population Pyknosed Nuclei (%) (U2OS; [3]): 28% and 12%
Population Tubulin-Different-Phenotype (%) (U2OS; [3]): 94% and 74%
Population Apoptotic (%) (U2OS; [4]): 100% and 85%
Population Fragmented Nuclei (%) (U2OS; [4]): 31% and 20%
Population Healthy Nuclei (%) (U2OS; [4]): 20% and 46%
Population Hoechst High Intensity Objects (%) (U2OS; [4]): 3% and 0%
Population Membrane Permeable-Phenotype (%) (U2OS; [4]): 16% and 7%
Population Mitochondria Different-Phenotype (%) (U2OS; [4]): 16% and 10%
Population Mitotic Cells (%) (U2OS; [4]): 0% and 14%
Population Normal (%) (U2OS; [4]): 96% and 99%
Population Pyknosed Nuclei (%) (U2OS; [4]): 48% and 33%
Population Tubulin-Different-Phenotype (%) (U2OS; [4]): 50% and 59%
